mIAP block = blocks mouse intestinal alkaline phosphatase; purified mouse IAP, CDP-Star luminescence, 30 min; AID 2806; inhibition, % at 10 µM; 0.2% of 330,000 active;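 active = inhibition of at least 40% at 10 µM in the primary screen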;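 note: plate controls were DMSO with enzyme for no effect and no enzyme wells for full effect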
hIAP block = human IAP inhibition; 0.12% of 330,000 active; purified IAP, CDP-Star luminescence, 30 min; inhibition, % at 10 µM; P09923;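 active = inhibition reaching a set limit with compound at 10 µM in the primary screen, cut at about 35% in these data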;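 note: plate controls were DMSO wells with enzyme for no effect and no-enzyme buffer wells for full effect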
Target sequence (P09923 whole entry, looked up): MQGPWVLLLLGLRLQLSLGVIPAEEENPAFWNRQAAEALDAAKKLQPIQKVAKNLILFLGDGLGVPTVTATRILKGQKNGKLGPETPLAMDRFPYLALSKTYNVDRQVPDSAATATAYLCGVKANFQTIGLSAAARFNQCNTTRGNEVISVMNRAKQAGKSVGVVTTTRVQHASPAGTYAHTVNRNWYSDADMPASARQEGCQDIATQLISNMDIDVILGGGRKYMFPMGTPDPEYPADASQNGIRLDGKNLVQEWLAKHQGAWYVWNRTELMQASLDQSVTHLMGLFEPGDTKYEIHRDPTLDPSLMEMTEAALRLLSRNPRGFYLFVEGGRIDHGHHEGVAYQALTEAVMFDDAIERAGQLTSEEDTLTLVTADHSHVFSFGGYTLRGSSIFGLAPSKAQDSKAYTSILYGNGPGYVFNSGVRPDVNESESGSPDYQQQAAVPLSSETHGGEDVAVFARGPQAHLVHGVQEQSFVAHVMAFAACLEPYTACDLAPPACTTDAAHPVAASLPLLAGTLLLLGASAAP
hIAP act = human IAP activation; purified human IAP, CDP-Star luminescence, 30 min; stronger effect = higher value; 1 = vehicle-only enzyme, 0 = enzyme-free background; 0.16% of 330,000 active; activation factor at 10 µM; P09923; AID 2524;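 active = activation factor of the enzyme at least 2-fold when tested at 20 µM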
mIAP activ = mouse IAP activation; muIAP, CDP-Star luminescence, 30 min; stronger effect = higher value; 1 = vehicle-only enzyme signal, 0 = enzyme-free wells; activation factor at 10 µM; 0.24% of 330,000 active; AID 2805;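 active = activation factor of at least 2 at 20 µM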
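Assay system: mouse IAP enzyme; Reagent: CDP-Star chemiluminescent phosphatase substrate; Compound: DMSO-dissolved test compounds; Incubation: 30 min, room temperature; Technique: luminescence from enzymatic CDP-Star hydrolysis; Controls: DMSO-only wells and no-enzyme negative control.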
bIAP activator = intestinal alkaline phosphatase (bovine) activation; activation factor at 20 µM; 0.17% of 200,000 active; purified bovine IAP, CDP-star luminescence, 30 min; stronger effect = higher value; fold of DMSO-control signal, blank-subtracted;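 active = activation factor of 2 or more at 20 µM, a signal rise over negative controls twice the positive control's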
bIAP inhibitor = intestinal alkaline phosphatase (bovine) inhibition; purified bovine IAP, CDP-star luminescence, 30 min; 190,000 tested, under 10 active; AID 1019; inhibition, % at 20 µM;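 active = over 50% inhibition of intestinal alkaline phosphatase at 20 µM in the single-dose screen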
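Assay system: bovine IAP enzyme; medium: DEA buffer 100 mM, pH 9.8, with MgCl2 1.0 mM, ZnCl2 0.02 mM; doses: 20 µM single dose; incubation: enzyme reaction for 30 min at room temperature; detection: CDP-star luminescence signal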
hIAP act confirm = human IAP activation confirmation; shares compounds with hIAP act; purified IAP, CDP-Star luminescence, 30 min; stronger effect = lower value; activation (%Activity, negative = activation), % at 8.3 µM; 10% of 880 active; AID 434926;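 active = at least twofold enzyme activation in any of six single-dose repeats, which the averaged readout prints as negative percent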
Starred values were filed as active, the others as inactive. Sampled rows, rich in hits. Any-hit rate of the full collection: about 0.72%.

Screening Cc1noc(C)c1CSCC(=O)Oc1ccc(N(C)S(=O)(=O)c2ccc(Cl)cc2)cc1 returned mIAP block 9, hIAP block 5, hIAP act 0.95 and mIAP activ 0.91.
For Cc1ccc(-c2cc(C(=O)Nc3ccc(S(=O)(=O)Nc4ncccn4)cc3)[nH]n2)c(O)c1C the results were mIAP block 27, hIAP block -39, hIAP act 1.4 and mIAP activ 0.73.
For O=C(CC1CCCCC1)Nc1ncn[nH]1 the results were mIAP block -10, hIAP block -102, hIAP act 2*, mIAP activ 1.1, bIAP activator 2.8*, bIAP inhibitor -183 and hIAP act confirm -53.
`COc1ccc(CN2CCNC(=O)C2CC(=O)N(C)Cc2ccon2)c(F)c1` (stereo not drawn) gave mIAP block 4, hIAP block -18, hIAP act 1.2 and mIAP activ 0.96.
O=Nc1[nH]c(=O)c(/C=C(\O)c2ccccc2)nc1NO was read as mIAP block 15, hIAP block -113, hIAP act 2.1*, mIAP activ 0.85 and hIAP act confirm -85*.
`COc1ccc(C)cc1S(=O)(=O)n1nc(C)cc1C` gave mIAP block 5, hIAP block -13, hIAP act 1.1, mIAP activ 0.95, bIAP activator 1.1 and bIAP inhibitor -8.
CC(C)=CCc1c(O)ccc2c1OC(c1ccc(O)c(O)c1)CC2=O (stereo not drawn) was read as mIAP block 32, hIAP block 68*, hIAP act 0.32, mIAP activ 0.68, bIAP activator 0.8, bIAP inhibitor 20 and hIAP act confirm 26.
C/C(Cl)=C\Cn1c(N2CCCC2)nc2c1c(=O)n(C)c(=O)n2C was read as mIAP block 8, hIAP block -2, hIAP act 1 and mIAP activ 0.92.
`CNc1ccc(S(=O)(=O)NCC(=O)NCCCc2ccccc2)cc1[N+](=O)[O-]` gave mIAP block -9, hIAP block 35*, hIAP act 0.65, mIAP activ 1.1 and hIAP act confirm 5.
`CC(=O)N[C@@H](C)C(=O)N1CCN(S(=O)(=O)c2ccc(Cl)cc2)CC1` gave mIAP block 5, hIAP block -177, hIAP act 2.8*, mIAP activ 0.95, bIAP activator 1, bIAP inhibitor -4 and hIAP act confirm -38.
O=C1CC(c2ccccc2)n2nc(NC(=O)c3ccccn3)nc2N1 (stereo not drawn) was read as mIAP block -5, hIAP block -137, hIAP act 2.4*, mIAP activ 1, bIAP activator 1.7, bIAP inhibitor -68 and hIAP act confirm 9.
O=C(NC(=S)NNC(=O)c1ccccc1O)c1ccco1 was read as bIAP activator 0.9 and bIAP inhibitor 10.
`CC(=O)Nc1ccc(SCC(=O)NNC(=O)CN(C)S(=O)(=O)c2ccc(C)cc2)cc1` gave mIAP block 0, hIAP block -8, hIAP act 1.1 and mIAP activ 1.
For COc1ccc(NC(=O)CN(C)C(=O)CSCc2ccc(C)cc2)cc1 the results were mIAP block -2, hIAP block 6, hIAP act 0.94 and mIAP activ 1.
Screening C[C@H]1C(c2ccc(F)cc2)=NN(c2ccccc2)[C@@H]1CO returned mIAP block -59 and mIAP activ 1.6.
For Cc1cc([N+](=O)[O-])nn1CC(=O)NNC(=S)Nc1ccc(F)cc1 the results were mIAP block 1, hIAP block -111, hIAP act 2.1*, mIAP activ 0.99, bIAP activator 1.2, bIAP inhibitor -24 and hIAP act confirm 6.
COc1cccc(Cn2cccc(NC(=O)NCc3ccccc3)c2=O)c1 was read as mIAP block 5, hIAP block 38*, hIAP act 0.61, mIAP activ 0.95 and hIAP act confirm 9.

Source: PubChem BioAssay
